Experimental findings from ChEMBL document CHEMBL2434855, “Aggrecanase-2 inhibitors based on the acylthiosemicarbazide zinc-binding group” (Eur J Med Chem, 2013) are described below.

In experiment [1] the target is T1, Matrix metalloproteinase-9 (Homo sapiens, UniProt P14780). Put plainly: Inhibition of human MMP-9 using NFF-2 as substrate after 90 mins.
Experiment [2] concerns the target T2, A disintegrin and metalloproteinase with thrombospondin motifs 5 (Homo sapiens) (UniProt Q9UNA0).
T2 sequence (whole entry): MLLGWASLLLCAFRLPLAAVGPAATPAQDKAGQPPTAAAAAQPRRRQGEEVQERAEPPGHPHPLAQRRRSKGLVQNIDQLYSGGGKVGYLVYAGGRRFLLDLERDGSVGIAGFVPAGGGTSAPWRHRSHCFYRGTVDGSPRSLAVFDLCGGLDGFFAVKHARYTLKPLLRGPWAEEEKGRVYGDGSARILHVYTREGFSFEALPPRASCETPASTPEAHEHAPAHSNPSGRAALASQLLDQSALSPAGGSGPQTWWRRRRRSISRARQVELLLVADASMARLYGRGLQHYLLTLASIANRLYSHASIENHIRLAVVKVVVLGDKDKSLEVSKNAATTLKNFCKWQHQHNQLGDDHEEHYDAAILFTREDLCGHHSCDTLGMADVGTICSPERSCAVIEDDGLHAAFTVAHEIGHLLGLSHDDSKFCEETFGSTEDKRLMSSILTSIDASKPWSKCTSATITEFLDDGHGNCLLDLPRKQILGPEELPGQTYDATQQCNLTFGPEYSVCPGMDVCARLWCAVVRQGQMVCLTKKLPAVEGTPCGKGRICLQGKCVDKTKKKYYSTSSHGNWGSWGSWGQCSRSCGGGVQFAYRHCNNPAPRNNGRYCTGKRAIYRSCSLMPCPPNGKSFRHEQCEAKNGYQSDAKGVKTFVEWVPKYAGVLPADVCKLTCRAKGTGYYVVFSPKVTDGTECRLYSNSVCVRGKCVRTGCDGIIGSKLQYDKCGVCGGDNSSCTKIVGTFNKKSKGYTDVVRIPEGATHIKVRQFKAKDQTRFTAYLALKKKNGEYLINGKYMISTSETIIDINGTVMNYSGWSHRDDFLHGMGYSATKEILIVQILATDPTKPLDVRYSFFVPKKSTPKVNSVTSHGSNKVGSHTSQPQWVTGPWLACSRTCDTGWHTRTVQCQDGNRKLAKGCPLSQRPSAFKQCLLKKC
The experiment can be described thus: Inhibition of human recombinant ADAMTS-5 using bovine articular aggrecan as substrate incubated 20 mins prior to substrate addition measured after 48 hrs by spectrophotometry. In short, it runs like this:
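ADAMTS-5 (3.4 µL of 600 nM stock) was pre-incubated 20 min at 37 °C with compound or 4% DMSO vehicle in Tris/NaCl/CaCl₂/Brij35, pH 7.5. Bovine articular aggrecan (50 µg/mL final) was added for 48 h at 37 °C, then stopped with EDTA. Samples were bound to PVDF and digested with chondroitinase ABC and keratanase. The ARGSVIL neoepitope was detected by BC-3 ELISA with TMB, read at 450 nm.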

The target in experiment [3] is T1, Matrix metalloproteinase-9. The experiment can be described thus: Inhibition of human MMP-9 using NFF-2 as substrate at 10 uM after 90 mins.
The target in another experiment is Neutrophil collagenase (Homo sapiens, UniProt P22894). The experiment can be described thus: Inhibition of human MMP-8 using Mca-Pro-Cha-Gly-Nva-His-Ala-Dpa-NH2 as substrate after 120 mins.
Neutrophil collagenase, sequence (P22894 whole entry): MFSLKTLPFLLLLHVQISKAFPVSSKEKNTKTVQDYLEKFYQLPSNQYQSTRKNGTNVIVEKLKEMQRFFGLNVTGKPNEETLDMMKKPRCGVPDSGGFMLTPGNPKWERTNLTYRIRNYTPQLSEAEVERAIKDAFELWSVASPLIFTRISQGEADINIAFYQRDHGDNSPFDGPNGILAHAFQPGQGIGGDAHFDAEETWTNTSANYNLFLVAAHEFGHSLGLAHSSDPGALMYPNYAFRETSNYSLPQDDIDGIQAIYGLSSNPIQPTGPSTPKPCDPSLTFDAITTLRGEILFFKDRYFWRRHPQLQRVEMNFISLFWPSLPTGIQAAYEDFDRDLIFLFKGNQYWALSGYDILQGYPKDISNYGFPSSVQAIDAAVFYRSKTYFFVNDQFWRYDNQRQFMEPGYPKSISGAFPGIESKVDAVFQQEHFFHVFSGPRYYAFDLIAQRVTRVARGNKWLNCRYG
In a further experiment the target is T3, Matrilysin (Homo sapiens, UniProt P09237).
T3 sequence (P09237 whole entry): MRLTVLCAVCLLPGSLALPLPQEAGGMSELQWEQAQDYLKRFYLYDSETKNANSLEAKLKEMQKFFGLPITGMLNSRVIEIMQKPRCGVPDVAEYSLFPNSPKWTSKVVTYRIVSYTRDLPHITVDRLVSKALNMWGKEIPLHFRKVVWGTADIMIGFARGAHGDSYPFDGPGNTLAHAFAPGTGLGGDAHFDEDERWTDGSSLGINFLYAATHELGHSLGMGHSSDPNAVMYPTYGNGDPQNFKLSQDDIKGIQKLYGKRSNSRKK
The experiment can be described thus: Inhibition of human MMP-7 after 45 mins.

Experiment [4] concerns the target 72 kDa type IV collagenase (Homo sapiens, UniProt P08253). Put plainly: Inhibition of human MMP-2 using NFF-2 as substrate at 10 uM after 90 mins.

T1 sequence (P14780 whole entry): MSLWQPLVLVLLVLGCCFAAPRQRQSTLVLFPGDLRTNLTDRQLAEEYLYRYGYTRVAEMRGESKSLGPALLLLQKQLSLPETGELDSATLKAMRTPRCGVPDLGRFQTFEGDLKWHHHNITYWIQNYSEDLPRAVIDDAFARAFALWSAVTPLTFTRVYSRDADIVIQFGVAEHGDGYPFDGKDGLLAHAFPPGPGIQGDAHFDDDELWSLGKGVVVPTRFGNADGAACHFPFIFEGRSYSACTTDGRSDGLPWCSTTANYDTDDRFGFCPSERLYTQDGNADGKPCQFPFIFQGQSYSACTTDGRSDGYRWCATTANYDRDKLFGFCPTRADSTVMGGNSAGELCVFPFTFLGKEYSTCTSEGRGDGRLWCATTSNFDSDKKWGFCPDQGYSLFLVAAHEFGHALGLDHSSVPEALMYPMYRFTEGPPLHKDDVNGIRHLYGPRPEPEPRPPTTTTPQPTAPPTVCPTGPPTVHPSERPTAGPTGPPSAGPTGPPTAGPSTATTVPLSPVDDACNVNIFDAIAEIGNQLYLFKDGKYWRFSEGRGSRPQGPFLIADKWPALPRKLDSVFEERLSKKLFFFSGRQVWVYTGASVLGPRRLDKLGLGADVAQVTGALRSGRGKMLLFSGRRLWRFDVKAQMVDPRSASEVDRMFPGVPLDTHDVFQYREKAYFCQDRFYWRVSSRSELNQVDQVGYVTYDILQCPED
72 kDa type IV collagenase, sequence (P08253 110-660 limits assumed): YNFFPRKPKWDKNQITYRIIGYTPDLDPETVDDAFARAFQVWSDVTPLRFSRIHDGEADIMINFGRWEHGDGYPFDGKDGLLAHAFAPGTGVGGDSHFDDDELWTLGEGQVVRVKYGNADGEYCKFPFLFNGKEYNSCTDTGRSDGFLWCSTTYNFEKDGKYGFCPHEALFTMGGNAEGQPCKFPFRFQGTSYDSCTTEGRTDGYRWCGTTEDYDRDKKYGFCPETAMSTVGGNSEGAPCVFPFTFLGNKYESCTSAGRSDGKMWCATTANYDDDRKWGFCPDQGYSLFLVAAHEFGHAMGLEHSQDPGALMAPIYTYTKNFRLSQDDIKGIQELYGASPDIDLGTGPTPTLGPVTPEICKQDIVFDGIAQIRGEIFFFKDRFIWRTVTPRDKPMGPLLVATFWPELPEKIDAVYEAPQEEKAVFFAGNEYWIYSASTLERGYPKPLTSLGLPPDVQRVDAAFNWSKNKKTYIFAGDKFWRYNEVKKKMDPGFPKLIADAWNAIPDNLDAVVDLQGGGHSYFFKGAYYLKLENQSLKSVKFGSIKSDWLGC

Regarding `O=C(COc1ccc(Cl)cc1)NNC(=S)NCCCCC1CCCCC1`, the half-maximal inhibitory concentration (IC50) in experiment [1] was above 10 µM; on Neutrophil collagenase, 47 µM; against Matrilysin, above 100 µM. For the same molecule, the inhibition entry is “Dose-dependent effect” in experiment [2], below 10% in experiment [3] and below 10% in experiment [4].

The IC50 is the midpoint of a concentration-inhibition curve. The low end stands for inhibition by little substance, the high end for a need for much substance. In general, inhibition refers to the drop in the measured response relative to a control, in per cent.
